Measured values from the EternaBench riboswitch data.

System: MS2 coat protein
Assay: apparent Kd, MS2 coat protein; higher = weaker binding; RNA-MaP array; FMN 200 µM where present
Procedure, shortened: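 Apparent Kd: the median of filtered binding-curve fits from single clusters. Designs were transcribed on Illumina sequencing-chip clusters by stalled E. coli RNA polymerase and titrated with SNAP-549-labelled MS2 coat protein from 0.7 or 1.5 nM, doubling to 3 µM, in 100 mM Tris-HCl pH 7.5, 80 mM KCl, 4 mM MgCl2, BSA, DTT, yeast tRNA and Tween-20. Each series ran without and then with constant ligand, and green signal was normalised to red-channel RNA signal and control-cluster median Fmax.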

[1] = designed as: OFF switch for flavin mononucleotide, no ligand
[2] = ligand present: flavin mononucleotide, designed as: OFF switch for flavin mononucleotide
[3] = designed as: ON switch for flavin mononucleotide, no ligand
[4] = ligand present: flavin mononucleotide, designed as: ON switch for flavin mononucleotide

Sequence: UGGGCUACGUGGUCCGCCAGACGUAGAAGGGUCUACAUGAGGAUCACCCAUGUGACCGUUAGUGGACAGGAUAUACGCGGAGUG
- apparent Kd [1]: 8.38 nM
- apparent Kd [2]: 22.8 nM

Sequence: UUGGACGUCGUAGGAUAUGUUGGAUAUUCCUACAUGAGGAUCACCCAUGUUGACAUGGAAGAAGGACAGAAGGACGAUGUCCAU
- apparent Kd [3]: 5.08 nM
- apparent Kd [4]: 4.49 nM

Sequence: GAUCGCCGUGUCAGGAUAUCUUGUGUACCCACGUUAGAGAAGGGACAUGAGGAUCACCCAUGUACCCUGGUUUU
- apparent Kd [1]: 17.6 nM
- apparent Kd [2]: 19.2 nM

Sequence: GUCUCCGCUCGAGGAUAUAGCUGCAUGUAGUGUCCUGAGGCACAUGAGGAUCACCCAUGUGUAGGCUAGAAGGCGACGGACACU
- apparent Kd [2]: 29.2 nM

Sequence: GUACUACCCACAGAUAACUUAGCCAGAAGGGUCUACAUGAGGAUCACCCAUGUGGUCCAAAGUGGACAGGAUAUGGAAACGGUU
- apparent Kd [1]: 139 nM
- apparent Kd [2]: 12.2 nM

Sequence: AGUGCCAUGUAGAAGGGAGAUCUGAUUCAGAUCUCAGGAUAUACAUGAGGAUCACCCAUGUAAAUGCACUGCACGAGAGUGCAA
- apparent Kd [1]: 12.5 nM
- apparent Kd [2]: 30.9 nM

Sequence: UGGUUGUCAGGAUAUUGGGUUUUUAACUUUAGUUUUAUAUUCGAGAAGGGACAUGAGGAUCACCCAUGUUACGU
- apparent Kd [1]: 32.7 nM
- apparent Kd [2]: 37.6 nM

Sequence: AUCAGCUCGUCAGGAUAUACGUCACUGCGUCAGCAGUGUGGUAAGAUCACAUGAGGAUCACCCAUGUAGAAGGCACGAGCUGAU
- apparent Kd [1]: 8.44 nM
- apparent Kd [2]: 9.04 nM

Sequence: UGUCGGAGCAGAGGAUAUUACAUGAGGAUCACCCAUGUAUGAACCAAUAGCUGGAAACAGCAAUGGAAGAAGGCUGCUCCGACA
- apparent Kd [1]: 4.99 nM
- apparent Kd [2]: 5.37 nM

Sequence: GAGCCUCCGUAGAAGGCCGCGGAAUUCGAACGCGGAGGAUAUACAUGAGGAUCACCCAUGUGAAAGUGGAAAGAUAAAACGCUU
- apparent Kd [1]: 12.4 nM
- apparent Kd [2]: 30.4 nM

Sequence: GGUUGGCGAGGAUAUACAUGAGGAUCACCCAUGUGGUCCUGUGGCUGGUCUUACCUUUGUAGAAGGCGCGGGUC
- apparent Kd [1]: 88.4 nM
- apparent Kd [2]: 93.2 nM

Sequence: CCGGCUGCUGUGAGGAUAUGCCUGUGGGUGCGUGGGUAGAAGGCACAUGAGGAUCACCCAUGUCCUGCGGGCCC
- apparent Kd [1]: 123 nM
- apparent Kd [2]: 81.8 nM

Sequence: CGAGCUGCCAGAGGAUAAUGGACAUGAGGAUCACCCAUGUGUCAGGAUAUGGGUUUCACAUGGACUCAGAAGGGACCAGCCCGA
- apparent Kd [3]: 107 nM
- apparent Kd [4]: 30.2 nM

Sequence: AACUCGUCAGGAUAUGCAUGCAGUUGCUGCAUUUCGCCGUUGCAGAAGGGACAUGAGGAUCACCCAUGUAGGUC
- apparent Kd [1]: 42.4 nM
- apparent Kd [2]: 37.2 nM

Sequence: GCGUCAGAAUUAAUUGUGACAGGCAGAAGGCUAUAUCUUAUGUUAGACAUGAGGAUCACCCAUGUAGAGGAUAUGCAGUUACAC
- apparent Kd [1]: 7.77 nM
- apparent Kd [2]: 17 nM

Sequence: GCGUAUUAGGUGUAGCUAGACAUUCAAGAAGGGUGAAGAACAUGAGGAUCACCCAUGUAGUUUUUACAGGAUAUUGAUAUACGC
- apparent Kd [3]: 356 nM
- apparent Kd [4]: 20.4 nM

Sequence: GUCAGCUCGUGAGGAUAUACAUGAUAGAUCGAUUAAUUAAUUAAUUUAACAUGAGGAUCACCCAUGUAGAAGGUACGAGCUGAC
- apparent Kd [1]: 52 nM
- apparent Kd [2]: 66.3 nM

Sequence: CGGUCGAUGUAAGGAUAUCGACUGGAUAACAGUCGAGAAGGUACAUGAGGAUCACCCAUGUAAUCCUAAUAAUAAUAACGACCG
- apparent Kd [1]: 12.6 nM
- apparent Kd [2]: 18 nM

Sequence: GGAACGAUCAUCAUUGAACAUGAGGAUCACCCAUGUACGAUGUAGGAUAUAUACCCGGUCAAGGUAUAGAAGGACAGGGUACAG
- apparent Kd [1]: 18.6 nM
- apparent Kd [2]: 55.4 nM

Sequence: CUUAUGUGAGGAUAUGGUGUUGAUCACAGGAAAAAGAUUCUCCAGAAGGCACAUGAGGAUCACCCAUGUAGUGA
- apparent Kd [1]: 145 nM
- apparent Kd [2]: 90 nM

Sequence: UGUCGGAGCAGAGGAUAUUACAUGAGGAUCACCCAUGUAUGAACCAAUAGCUGGAAACAGAAAUGUAAGAAGGCUGCUCCGACA
- apparent Kd [1]: 5.84 nM
- apparent Kd [2]: 21.2 nM

Sequence: CAGCAAGUCACAGGAUAUGGUGAUGUACAUGAGGAUCACCCAUGUCCGUCUUCUCUCACAAGAUGCCAGAAGGGUGACUUCCGG
- apparent Kd [3]: 950 nM
- apparent Kd [4]: 135 nM

Sequence: CCAUAAAAGAUCCAAAAUUACAACAUGAGGAUCACCCAUGUGCAGGAUAUCGUGCCAGUGAUGUACGAGAAGGGCAGACACUGC
- apparent Kd [1]: 356 nM
- apparent Kd [2]: 400 nM

Sequence: UGUACUUAUUUUAAUUAUGAUUUACUAGAAGGUAGAUACAUGAGGAUCACCCAUGUUUAGAGUUCUAAGGAUAUAGAUUUUAUC
- apparent Kd [3]: 10.3 nM
- apparent Kd [4]: 10.2 nM

Sequence: AUAUGAAAGAUAGGAUAUACUGAGGUUGAAUGGGUAGAAGGAUCGAUAGUGGAGAAGACAUGAGGAUCACCCAUGUUGUGGAUU
- apparent Kd [3]: 656 nM
- apparent Kd [4]: 237 nM

Sequence: AACGGGUGGGUAGGAUAUGGCUAUGUCUCAUUGCUAGAAGGACCAGCUACUACAUGAGGAUCACCCAUGUCGUAGUGCACCCAG
- apparent Kd [3]: 20.5 nM
- apparent Kd [4]: 6.04 nM

Sequence: GACAUACAUGAGGAUCACCCAUGUUCAAACGGGCAAGGAUAUGUGUGGAAACCAUACUAUACAGAAGGUGUCUGUC
- apparent Kd [3]: 28.4 nM
- apparent Kd [4]: 18.7 nM

Sequence: AUGGUGGUAGGAUAUACAACUACUUGAUCGCGUUUCAUGGAACAUGAGGAUCACCCAUGUAGAAGGGCCCGAGG
- apparent Kd [1]: 794 nM
- apparent Kd [2]: 552 nM

Sequence: AUCAGCUCGUCAGGAUAUAUGUCACUGCUUCGGCAGUGUGGUAAGAUUACAUGAGGAUCACCCAUGUAGAAGGGACGAGCUGAU
- apparent Kd [1]: 6.12 nM
- apparent Kd [2]: 6.9 nM

Sequence: GGAAACUACGAGAAGGACAUGUGGUCCUUCAGUUACAUGAGGAUCACCCAUGUAGGAUAUCGUAGUUUCAGGAUCGUGAGAUCA
- apparent Kd [1]: 33.2 nM
- apparent Kd [2]: 10.7 nM

Sequence: GUAAAGUGAGGAUAUGGUAAAGUAAGUAUUUAGUAAGUAAUCCAGAAGGCACAUGAGGAUCACCCAUGUAAAUG
- apparent Kd [1]: 29.3 nM
- apparent Kd [2]: 35.8 nM

Sequence: GUCAGCUCGUGAGGAUAUACAUGUGCUGGAUACAGCAUUAAAUUUUUCACAUGAGGAUCACCCAUGUAGAAGGCACGAGCUGAU
- apparent Kd [1]: 19.2 nM
- apparent Kd [2]: 49.6 nM

Sequence: CUUAUGUGAGGAUAUGGUGUUGGUCACAGGAAAAAGAUUCUCCAGAAGGCACAUGAGGAUCACCCAUGUAGUGA
- apparent Kd [1]: 89.4 nM
- apparent Kd [2]: 71.2 nM

Sequence: AAGUCGUGAGGAUAUACAUGGAUAUACAUUUAUGUGGACCUACAUGAGGAUCACCCAUGUAGAAGGCACGACUA
- apparent Kd [1]: 196 nM
- apparent Kd [2]: 93.5 nM

Sequence: UAAAUUAACAAGAAGGCUAACAUGAGGAUCACCCAUGUUGUACAUGGAUAUAGAGGAUAUUGAUAAUAAUUUUUUAUCAUAAUU
- apparent Kd [1]: 17.6 nM
- apparent Kd [2]: 16.5 nM

Sequence: GGAAAACAUGAGGAUCACCCAUGUGAGGAUAUCGAUGUCCAAAAACCCGUGCGGGACUCGAGAAGGCACUUGGA
- apparent Kd [1]: 43.1 nM
- apparent Kd [2]: 57 nM

Sequence: AGAUGACAAAGUCAUCUCGCUUUGACAUGAGGAUCACCCAUGUAGGAUAUAUUACUCAAAGAGUAAUAGAAGGACAUGUUUCUG
- apparent Kd [1]: 72.7 nM
- apparent Kd [2]: 163 nM

Sequence: AGCUGGUGACAGCAUCCAUCCUGACAUGAGGAUCACCCAUGUAGAAGGCUGUACGGUUACCGUACAGAGGAUAUACAAUGAUGG
- apparent Kd [1]: 10.1 nM
- apparent Kd [2]: 22.3 nM

Sequence: GUGUACAGAGGAUAUACAUGAGCAUGGAAACAUGCAUCCUCACAUGAGGAUCACCCAUGUAGAAGGCUGUACAC
- apparent Kd [1]: 26.6 nM
- apparent Kd [2]: 31.6 nM

Sequence: UCAUUUAAUACAGGAUAUGUUAGUAUACAGUAGAUUGGUUAUAACAUAAUAACAGAAGGGUAGAACAUGAGGAUCACCCAUGUA
- apparent Kd [3]: 86 nM
- apparent Kd [4]: 64.6 nM

Sequence: UUUCAACAUGAGGAUCACCCAUGUGAGGAUAUGAUGCAGCAGUGGUCUACGCUGUGCAUCAGAAGGCACAUGUG
- apparent Kd [1]: 200 nM
- apparent Kd [2]: 21.8 nM

Sequence: UCGACGAAAGUCGAACGAUGUAGCAGAAGGACAUGAGGAUCACCCAUGUCAGCUGUAACAGCCAUGUAGGAUAUGCUACAUCGA
- apparent Kd [1]: 3.96 nM
- apparent Kd [2]: 5.54 nM

Sequence: GAAAACAGAGGAUAUACAUGAUUAUGACGAAAGUCAUAAAAACAUGAGGAUCACCCAUGUAGAAGGCUGAAGAA
- apparent Kd [1]: 185 nM
- apparent Kd [2]: 201 nM

Sequence: GCGGUCAACGUAGGAUAUCUUCAGCCACAGCGCAUUGCUGUACAUGAGGAUCACCCAUGUCCUGGAGAGAAGGACGGACGGCAG
- apparent Kd [3]: 123 nM
- apparent Kd [4]: 34.2 nM

Sequence: CCGCGCGCGCGAGGAUAUCUAUAUCCAACAUGAGGAUCACCCAUGUUGAGGAUCACCCAUGUAAAGGAGAAGGCGCGCGCGCGG
- apparent Kd [3]: 44.8 nM
- apparent Kd [4]: 15.8 nM

Sequence: UCCUGGCGAGGAUAUACAAUGUUUUUCGCGUGUUGUUGCGAACAUGAGGAUCACCCAUGUAGAAGGUGCUACUG
- apparent Kd [1]: 278 nM
- apparent Kd [2]: 225 nM

Sequence: CAGGAGAACACAGGAUAUCCGUAAGACAUGAGGAUCACCCAUGUUUGUGGCCCGCCAGGGCUGACGGAGAAGGGUGACUCGCAC
- apparent Kd [3]: 9.04 nM
- apparent Kd [4]: 5.81 nM

Sequence: GGUCCUUCUGUUAGGAUAUGCUUUGGGCUUCCGCAGUAGAAGGAACAUGAGGAUCACCCAUGUCCGAUGCCGUA
- apparent Kd [1]: 65.3 nM
- apparent Kd [2]: 84.4 nM
